Measurements taken from ChEMBL document CHEMBL4689842, “EUbOPEN Chemogenomics Library wave 1” (2021).

Tested on: HEK-293T
Assay: Multiplex assay against HEK293T;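 for Population Tubulin-Different-Phenotype (%): share of the cells with healthy nuclei that show this phenotype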
Type: toxicity, cell-based
Settings: human
In short: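 Phenotypes for tubulin, mitochondrial mass and membrane permeability are expressed as per cents of healthy-nucleus cells. Cells were stained live at seeding with Hoechst33342, BioTracker Green Microtubule Cytoskeleton Dye, MitoTracker Red and Annexin V Alexa Fluor 680, then imaged after compound addition on a CQ1 microscope at 37°C and 5% CO2. Machine-learning gating in CellPathfinder separated Hoechst high-intensity objects from normal cells, divided normal cells by nuclear state (healthy, pyknosed, fragmented) and divided pyknosed cells into mitotic or apoptotic.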

[1] = 12 h, 1 µM, compound concentration 1 uM, replicate 1
[2] = 12 h, 1 µM, compound concentration 1 uM, replicate 2
[3] = 12 h, 10 µM, compound concentration 10 uM, replicate 1
[4] = 12 h, 10 µM, compound concentration 10 uM, replicate 2
[5] = 24 h, 1 µM, compound concentration 1 uM, replicate 1
[6] = 24 h, 1 µM, compound concentration 1 uM, replicate 2
[7] = 24 h, 10 µM, compound concentration 10 uM, replicate 1
[8] = 24 h, 10 µM, compound concentration 10 uM, replicate 2
[9] = 48 h, 1 µM, compound concentration 1 uM, replicate 1
[10] = 48 h, 1 µM, compound concentration 1 uM, replicate 2
[11] = 48 h, 10 µM, compound concentration 10 uM, replicate 1
[12] = 48 h, 10 µM, compound concentration 10 uM, replicate 2

In the case of `COc1ccc(-c2ccc3ncc4c(c3c2)n(-c2ccc(N3CCNCC3)c(C(F)(F)F)c2)c(=O)n4C)cn1.O=C(O)/C=C\C(=O)O` [BGT-226], the “Population Apoptotic (%)” value [1] is reported as 70%, the “Population Fragmented Nuclei (%)” value [1] is reported as 22% and the “Population Healthy Nuclei (%)” value [1] is reported as 2%. The “Population Hoechst High Intensity Objects (%)” value [1] was 25%, the “Population Mitochondria Different-Phenotype (%)” value [1] was 87% and the “Population Mitotic Cells (%)” value [1] was 29%. For the same compound, the “Population Normal (%)” value [1] was 74%, the “Population Pyknosed Nuclei (%)” value [1] was 74% and the “Population Tubulin-Different-Phenotype (%)” value [1] was 87%. For the same compound, the “Total Cell Count” value [1] was 358, the “Population Apoptotic (%)” value [2] was 78% and the “Population Fragmented Nuclei (%)” value [2] was 8%. The “Population Healthy Nuclei (%)” value [2] was 6%, the “Population Hoechst High Intensity Objects (%)” value [2] was 10% and the “Population Membrane Permeable-Phenotype (%)” value [2] was 0%. For the same compound, the “Population Mitochondria Different-Phenotype (%)” value [2] was 100%, the “Population Mitotic Cells (%)” value [2] was 21% and the “Population Normal (%)” value [2] was 89%. The “Population Pyknosed Nuclei (%)” value [2] was 84%, the “Population Tubulin-Different-Phenotype (%)” value [2] was 90% and the “Total Cell Count” value [2] was 162. The “Population Apoptotic (%)” value [3] was 72%, the “Population Fragmented Nuclei (%)” value [3] was 28% and the “Population Healthy Nuclei (%)” value [3] was 0%. For the same compound, the “Population Hoechst High Intensity Objects (%)” value [3] was 28%, the “Population Membrane Permeable-Phenotype (%)” value [3] was 50% and the “Population Mitochondria Different-Phenotype (%)” value [3] was 50%. For the same compound, the “Population Mitotic Cells (%)” value [3] was 27%, the “Population Normal (%)” value [3] was 71% and the “Population Pyknosed Nuclei (%)” value [3] was 70%. For the same compound, the “Population Tubulin-Different-Phenotype (%)” value [3] was 100%, the “Total Cell Count” value [3] was 306 and the “Population Apoptotic (%)” value [4] was 96%. For the same compound, the “Population Fragmented Nuclei (%)” value [4] was 51%, the “Population Healthy Nuclei (%)” value [4] was 7% and the “Population Hoechst High Intensity Objects (%)” value [4] was 45%. The “Population Membrane Permeable-Phenotype (%)” value [4] was 11%, the “Population Mitochondria Different-Phenotype (%)” value [4] was 16% and the “Population Mitotic Cells (%)” value [4] was 3%. The “Population Normal (%)” value [4] was 54%, the “Population Pyknosed Nuclei (%)” value [4] was 41% and the “Population Tubulin-Different-Phenotype (%)” value [4] was 66%. The “Total Cell Count” value [4] was 454, the “Population Apoptotic (%)” value [5] was 70% and the “Population Fragmented Nuclei (%)” value [5] was 27%. The “Population Healthy Nuclei (%)” value [5] was 2%, the “Population Hoechst High Intensity Objects (%)” value [5] was 20% and the “Population Membrane Permeable-Phenotype (%)” value [5] was 12%. The “Population Mitochondria Different-Phenotype (%)” value [5] was 75%, the “Population Mitotic Cells (%)” value [5] was 29% and the “Population Normal (%)” value [5] was 79%. For the same compound, the “Population Pyknosed Nuclei (%)” value [5] was 69%, the “Population Tubulin-Different-Phenotype (%)” value [5] was 75% and the “Total Cell Count” value [5] was 358. For the same compound, the “Population Apoptotic (%)” value [6] was 84%, the “Population Fragmented Nuclei (%)” value [6] was 9% and the “Population Healthy Nuclei (%)” value [6] was 9%. The “Population Hoechst High Intensity Objects (%)” value [6] was 8%, the “Population Membrane Permeable-Phenotype (%)” value [6] was 7% and the “Population Mitochondria Different-Phenotype (%)” value [6] was 92%. For the same compound, the “Population Mitotic Cells (%)” value [6] was 15%, the “Population Normal (%)” value [6] was 91% and the “Population Pyknosed Nuclei (%)” value [6] was 81%. The “Population Tubulin-Different-Phenotype (%)” value [6] was 92%, the “Total Cell Count” value [6] was 169 and the “Population Apoptotic (%)” value [7] was 77%. The “Population Fragmented Nuclei (%)” value [7] was 38%, the “Population Healthy Nuclei (%)” value [7] was 0% and the “Population Hoechst High Intensity Objects (%)” value [7] was 35%. The “Population Membrane Permeable-Phenotype (%)” value [7] was 0%, the “Population Mitochondria Different-Phenotype (%)” value [7] was 0% and the “Population Mitotic Cells (%)” value [7] was 22%. The “Population Normal (%)” value [7] was 64%, the “Population Pyknosed Nuclei (%)” value [7] was 61% and the “Population Tubulin-Different-Phenotype (%)” value [7] was 0%. The “Total Cell Count” value [7] was 317, the “Population Apoptotic (%)” value [8] was 98% and the “Population Fragmented Nuclei (%)” value [8] was 48%. The “Population Healthy Nuclei (%)” value [8] was 15%, the “Population Hoechst High Intensity Objects (%)” value [8] was 46% and the “Population Membrane Permeable-Phenotype (%)” value [8] was 25%. For the same compound, the “Population Mitochondria Different-Phenotype (%)” value [8] was 28%, the “Population Mitotic Cells (%)” value [8] was 1% and the “Population Normal (%)” value [8] was 53%. For the same compound, the “Population Pyknosed Nuclei (%)” value [8] was 35%, the “Population Tubulin-Different-Phenotype (%)” value [8] was 77% and the “Total Cell Count” value [8] was 422. For the same compound, the “Population Apoptotic (%)” value [9] was 74%, the “Population Fragmented Nuclei (%)” value [9] was 38% and the “Population Healthy Nuclei (%)” value [9] was 1%. The “Population Hoechst High Intensity Objects (%)” value [9] was 21%, the “Population Membrane Permeable-Phenotype (%)” value [9] was 0% and the “Population Mitochondria Different-Phenotype (%)” value [9] was 100%. For the same compound, the “Population Mitotic Cells (%)” value [9] was 25%, the “Population Normal (%)” value [9] was 78% and the “Population Pyknosed Nuclei (%)” value [9] was 60%. For the same compound, the “Population Tubulin-Different-Phenotype (%)” value [9] was 100%, the “Total Cell Count” value [9] was 380 and the “Population Apoptotic (%)” value [10] was 84%. The “Population Fragmented Nuclei (%)” value [10] was 10%, the “Population Healthy Nuclei (%)” value [10] was 18% and the “Population Hoechst High Intensity Objects (%)” value [10] was 11%. For the same compound, the “Population Membrane Permeable-Phenotype (%)” value [10] was 3%, the “Population Mitochondria Different-Phenotype (%)” value [10] was 88% and the “Population Mitotic Cells (%)” value [10] was 15%. The “Population Normal (%)” value [10] was 88%, the “Population Pyknosed Nuclei (%)” value [10] was 71% and the “Population Tubulin-Different-Phenotype (%)” value [10] was 85%. For the same compound, the “Total Cell Count” value [10] was 166, the “Population Apoptotic (%)” value [11] was 85% and the “Population Fragmented Nuclei (%)” value [11] was 45%. For the same compound, the “Population Healthy Nuclei (%)” value [11] was 0%, the “Population Hoechst High Intensity Objects (%)” value [11] was 42% and the “Population Membrane Permeable-Phenotype (%)” value [11] was 0%. The “Population Mitochondria Different-Phenotype (%)” value [11] was 0%, the “Population Mitotic Cells (%)” value [11] was 14% and the “Population Normal (%)” value [11] was 57%. The “Population Pyknosed Nuclei (%)” value [11] was 54%, the “Population Tubulin-Different-Phenotype (%)” value [11] was 0% and the “Total Cell Count” value [11] was 360. For the same compound, the “Population Apoptotic (%)” value [12] was 98%, the “Population Fragmented Nuclei (%)” value [12] was 53% and the “Population Healthy Nuclei (%)” value [12] was 22%. For the same compound, the “Population Hoechst High Intensity Objects (%)” value [12] was 44%, the “Population Membrane Permeable-Phenotype (%)” value [12] was 14% and the “Population Mitochondria Different-Phenotype (%)” value [12] was 48%. For the same compound, the “Population Mitotic Cells (%)” value [12] was 1%, the “Population Normal (%)” value [12] was 55% and the “Population Pyknosed Nuclei (%)” value [12] was 24%. The “Population Tubulin-Different-Phenotype (%)” value [12] was 75% and the “Total Cell Count” value [12] was 397.
